Laboratory results published in ChEMBL document CHEMBL1255273, “Subacute toxicity of colistin methanesulfonate in rats: comparison of various intravenous dosage regimens” (Antimicrob Agents Chemother, 2008).

Columns and labels:
Conditions in all cases: in vivo
Rattus norvegicus [1] = test: Nephrotoxicity in Sprague-Dawley rat assessed as occurrence of severe cortical proximal convoluted tubule necrosis at 150 mg/kg, iv every 12 hrs for 7 days; format: toxicity, organism-based; set-up: dose 150 mg/kg, route intravenous
Rattus norvegicus [2] = test: Nephrotoxicity in Sprague-Dawley rat assessed as occurrence of moderate protein/cellular casts in proximal tubule at 30 mg/kg, iv every 12 hrs for 7 days; format: toxicity, organism-based; set-up: dose 30 mg/kg, route intravenous
Method in brief: (§1)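 Sprague-Dawley rats (6 to 8 weeks old) were dosed for 7 days via a jugular vein cannula at 20 mg/kg/8 h (n = 9) or 30 mg/kg/12 h (n = 11), with a saline placebo group (n = 8). Kidneys were examined histologically post mortem by a blinded histologist. Lesion severity was graded 1+ (mild), 2+ (moderate) or 3+ (severe), and the number of animals showing each lesion was counted.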

Rattus norvegicus [3] = test: Toxicity in Sprague-Dawley rat assessed as effect on food uptake at 30 mg/kg, iv every 12 hrs for 7 days; format: organism-based; set-up: dose 30 mg/kg, route intravenous
Method in brief: (§2)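 Daily cage-side observations covered food and water intake, body weight, body surface temperature and general well-being. Sprague-Dawley rats (6 to 8 weeks old) were dosed via a jugular vein cannula for 7 days, with a saline placebo control. Groups were compared by analysis of variance.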

Rattus norvegicus [4] = test: Toxicity in Sprague-Dawley rat assessed as effect on water consumption at 20 mg/kg, iv every 8 hrs for 7 days; format: organism-based; set-up: dose 20 mg/kg, route intravenous; method in brief: as §2
Rattus norvegicus [5] = test: Nephrotoxicity in Sprague-Dawley rat assessed as occurrence of severe protein/cellular casts in proximal tubule at 150 mg/kg, iv every 12 hrs for 7 days; format: toxicity, organism-based; set-up: dose 150 mg/kg, route intravenous
Rattus norvegicus [6] = test: Nephrotoxicity in Sprague-Dawley rat assessed as occurrence of mild cortical proximal convoluted tubule necrosis at 30 mg/kg, iv every 12 hrs for 7 days; format: toxicity, organism-based; set-up: dose 30 mg/kg, route intravenous; method in brief: as §1
Rattus norvegicus [7] = test: Nephrotoxicity in Sprague-Dawley rat assessed as occurrence of mild nuclear pyknosis at 30 mg/kg, iv every 12 hrs for 7 days; format: toxicity, organism-based; set-up: dose 30 mg/kg, route intravenous; method in brief: as §1
Rattus norvegicus [8] = test: Nephrotoxicity in Sprague-Dawley rat assessed as occurrence of mild interstitial nephritis at 30mg/kg, iv every 12 hrs for 7 days; format: toxicity, organism-based; method in brief: as §1
Rattus norvegicus [9] = test: Nephrotoxicity in Sprague-Dawley rat assessed as occurrence of severe pallor of outer stripe of proximal tubule at 30 mg/kg, iv every 12 hrs for 7 days; format: toxicity, organism-based; set-up: dose 30 mg/kg, route intravenous; method in brief: as §1
Rattus norvegicus [10] = test: Neurotoxicity in Sprague-Dawley rat assessed as effect on forelimb grip strength at 20 mg/kg, iv every 8 hrs for 7 days; format: toxicity, organism-based; set-up: dose 20 mg/kg, route intravenous
Method in brief: (§3)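 Forelimb grip strength was tested daily using a horizontal retort stand. Each rat had to hang from the horizontal beam holding its own body weight to pass. Rats (Sprague-Dawley, 6 to 8 weeks old) were dosed via a jugular vein cannula for 7 days, with a saline placebo control.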

Rattus norvegicus [11] = test: Nephrotoxicity in Sprague-Dawley rat assessed as occurrence of severe intracellular mineralization at 150 mg/kg, iv every 12 hrs for 7 days; format: toxicity, organism-based; set-up: dose 150 mg/kg, route intravenous
Rattus norvegicus [12] = test: Nephrotoxicity in Sprague-Dawley rat assessed as occurrence of moderate cortical proximal convoluted tubule necrosis at 30 mg/kg, iv every 12 hrs for 7 days; format: toxicity, organism-based; set-up: dose 30 mg/kg, route intravenous; method in brief: as §1
Rattus norvegicus [13] = test: Nephrotoxicity in Sprague-Dawley rat assessed as occurrence of severe nuclear pyknosis at 150 mg/kg, iv every 12 hrs for 7 days; format: toxicity, organism-based; set-up: dose 150 mg/kg, route intravenous
Rattus norvegicus [14] = test: Neurotoxicity in Sprague-Dawley rat assessed as effect on motor control at 20 mg/kg, iv every 8 hrs for 7 days; format: toxicity, organism-based; set-up: dose 20 mg/kg, route intravenous
Method in brief: (§4)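 Motor control was tested daily by requiring each rat to walk for 5 min on a rotarod treadmill. Sprague-Dawley rats (6 to 8 weeks old) were dosed via a jugular vein cannula for 7 days, with a saline placebo control.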

Rattus norvegicus [15] = test: Neurotoxicity in Sprague-Dawley rat assessed as effect on motor control at 30 mg/kg, iv every 12 hrs for 7 days; format: toxicity, organism-based; set-up: dose 30 mg/kg, route intravenous; method in brief: as §4
Rattus norvegicus [16] = test: Nephrotoxicity in Sprague-Dawley rat assessed as occurrence of mild protein/cellular casts in proximal tubule at 20 mg/kg, iv every 8 hrs for 7 days; format: toxicity, organism-based; set-up: dose 20 mg/kg, route intravenous; method in brief: as §1
Rattus norvegicus [17] = test: Toxicity in Sprague-Dawley rat assessed as effect on water consumption at 30 mg/kg, iv every 12 hrs for 7 days; format: organism-based; set-up: dose 30 mg/kg, route intravenous; method in brief: as §2
Rattus norvegicus [18] = test: Toxicity in Sprague-Dawley rat assessed as effect on food uptake at 20 mg/kg, iv every 8 hrs for 7 days; format: organism-based; set-up: dose 20 mg/kg, route intravenous; method in brief: as §2
Rattus norvegicus [19] = test: Nephrotoxicity in Sprague-Dawley rat assessed as occurrence of severe protein/cellular casts in proximal tubule at 30 mg/kg, iv every 12 hrs for 7 days; format: toxicity, organism-based; set-up: dose 30 mg/kg, route intravenous; method in brief: as §1
Rattus norvegicus [20] = test: Neurotoxicity in Sprague-Dawley rat assessed as decreased locomotor activity at 30 mg/kg, iv every 12 hrs for 6 days relative to control; format: toxicity, organism-based; set-up: dose 30 mg/kg, route intravenous
Method in brief: (§5)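 Locomotor activity was recorded daily with a photobeam activity meter as part of a functional screening battery. Sprague-Dawley rats (6 to 8 weeks old) received 30 mg/kg/12 h via a jugular vein cannula for 7 days (n = 11), compared with saline placebo (n = 8). The treatment day was reported for each comparison.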

Rattus norvegicus [21] = test: Nephrotoxicity in Sprague-Dawley rat assessed as occurrence of mild protein/cellular casts in proximal tubule at 30 mg/kg, iv every 12 hrs for 7 days; format: toxicity, organism-based; set-up: dose 30 mg/kg, route intravenous; method in brief: as §1
Rattus norvegicus [22] = test: Toxicity in Sprague-Dawley rat assessed as effect on body surface temperature at 20 mg/kg, iv every 8 hrs for 7 days; format: organism-based; set-up: dose 20 mg/kg, route intravenous; method in brief: as §2
Rattus norvegicus [23] = test: Toxicity in Sprague-Dawley rat assessed as effect on body surface temperature at 30 mg/kg, iv every 12 hrs for 7 days; format: organism-based; set-up: dose 30 mg/kg, route intravenous; method in brief: as §2
Rattus norvegicus [24] = test: Neurotoxicity in Sprague-Dawley rat assessed as effect on forelimb grip strength at 30 mg/kg, iv every 12 hrs for 7 days; format: toxicity, organism-based; set-up: dose 30 mg/kg, route intravenous; method in brief: as §3
Rattus norvegicus [25] = test: Neurotoxicity in Sprague-Dawley rat assessed as decreased locomotor activity at 30 mg/kg, iv every 12 hrs for 2 days relative to control; format: toxicity, organism-based; set-up: dose 30 mg/kg, route intravenous; method in brief: as §5

COLISTIMETHATE SODIUM was tested, and the Activity (Rattus norvegicus [1]) was “Toxic”, the Activity (Rattus norvegicus [2]) was “Toxic” and the Activity (Rattus norvegicus [3]) was “Non-toxic”. The Activity (Rattus norvegicus [4]) was “Non-toxic”, the Activity (Rattus norvegicus [5]) was “Toxic” and the Activity (Rattus norvegicus [6]) was “Toxic”. For the same sequence, the Activity (Rattus norvegicus [7]) was “Toxic”, the Activity (Rattus norvegicus [8]) was “Toxic” and the Activity (Rattus norvegicus [9]) was “Toxic”. The Activity (Rattus norvegicus [10]) was “Non-toxic”, the Activity (Rattus norvegicus [11]) was “Toxic” and the Activity (Rattus norvegicus [12]) was “Toxic”. The Activity (Rattus norvegicus [13]) was “Toxic”, the Activity (Rattus norvegicus [14]) was “Non-toxic” and the Activity (Rattus norvegicus [15]) was “Non-toxic”. The Activity (Rattus norvegicus [16]) was “Toxic”, the Activity (Rattus norvegicus [17]) was “Non-toxic” and the Activity (Rattus norvegicus [18]) was “Non-toxic”. For the same sequence, the Activity (Rattus norvegicus [19]) was “Toxic”, the Activity (Rattus norvegicus [20]) was “Toxic” and the Activity (Rattus norvegicus [21]) was “Toxic”. The Activity (Rattus norvegicus [22]) was “Non-toxic”, the Activity (Rattus norvegicus [23]) was “Non-toxic” and the Activity (Rattus norvegicus [24]) was “Non-toxic”. The Activity (Rattus norvegicus [25]) was “Toxic”.
